Data set [1] concerns the target T1, Oxysterols receptor LXR-beta (Homo sapiens, UniProt P55055).
T1 sequence (P55055 whole entry): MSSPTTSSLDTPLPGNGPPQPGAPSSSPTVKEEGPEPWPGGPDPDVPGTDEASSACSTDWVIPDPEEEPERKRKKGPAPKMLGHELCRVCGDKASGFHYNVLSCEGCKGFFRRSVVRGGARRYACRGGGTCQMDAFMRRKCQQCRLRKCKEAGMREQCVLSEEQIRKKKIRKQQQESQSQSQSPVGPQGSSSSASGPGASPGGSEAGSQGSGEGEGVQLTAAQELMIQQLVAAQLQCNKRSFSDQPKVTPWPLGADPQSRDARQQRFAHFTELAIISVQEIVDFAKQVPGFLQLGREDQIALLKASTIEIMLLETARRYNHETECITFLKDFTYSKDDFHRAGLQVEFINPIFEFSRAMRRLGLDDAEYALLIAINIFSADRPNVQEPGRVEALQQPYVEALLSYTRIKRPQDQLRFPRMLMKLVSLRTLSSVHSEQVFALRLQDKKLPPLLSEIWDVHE
The data set can be described thus: Activity at human LXRbeta by Gal4 transactivation assay. A digest of the protocol:
(§1)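 GAL4 DBD fused to hLXRα or hLXRβ LBD in pcDNA3, co-transfected into HepG2 with luciferase reporter. Cells in DMEM with 10% lipoprotein-deficient FBS, 7.5 µM lovastatin, 100 µM mevalonic acid. Ligand added 24 h post-transfection as 11-point curves from 10 µM; luciferase read after 16 h. Run in quadruplicate. %E = max fold induction vs max fold induction of reference dual agonist in same experiment.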

In data set [2] the test system is THP-1. Put plainly: Increase in ABCA1 gene expression in THP1 cells at 1 uM relative to GW-3965. Format: functional, Homo sapiens. A digest of the protocol: (§2)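 THP-1 cells differentiated with 40 ng/mL PMA for 1 day, then switched to RPMI with 2% lipoprotein-deficient FBS. Compound added 6 h later at 1 or 10 µM in DMSO, incubated 24 h. ABCA1 mRNA by one-step TaqMan qRT-PCR, triplicate, multiplexed with 36B4; fold induction vs DMSO, expressed relative to reference dual agonist.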

The target of data set [3] is T1, Oxysterols receptor LXR-beta. Put plainly: Agonist activity at GAL-linked human LXRbeta expressed in THP1 cells assessed as stimulation of co-activator recruitment by FRET assay. The format is functional. The procedure, abridged: (§3)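 Cell-free TR-FRET coactivator recruitment: 20 nM His-tagged hLXRα or hLXRβ, 300 nM biotinylated SRC-1 peptide, Eu-anti-His antibody, APC-streptavidin. 12-point curves from 20 µM; 1 h at 37 °C. Duplicate. %E = maximal coactivator recruitment relative to reference dual agonist in same experiment.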

The next data set deals with Macrophage. Put plainly: Induction of APO-AI-dependent cholesterol efflux in mouse macrophages. Format: functional, cell-based. The procedure, abridged:
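Peritoneal macrophages labelled 24 h with [3H]cholesterol (1.0 µCi/mL) plus ACAT inhibitor 58-035 (2 µg/mL), with compound. Then 2–4 h equilibration in label-free medium with compound. Efflux for 4 h into DMEM/0.2% BSA with or without apoAI (15 µg/mL). apoAI-dependent efflux = medium radioactivity as % of total cell plus medium. Triplicate.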

Data set [4] deals with T2, Oxysterols receptor LXR-alpha (Homo sapiens) (UniProt Q13133).
T2 sequence (whole entry): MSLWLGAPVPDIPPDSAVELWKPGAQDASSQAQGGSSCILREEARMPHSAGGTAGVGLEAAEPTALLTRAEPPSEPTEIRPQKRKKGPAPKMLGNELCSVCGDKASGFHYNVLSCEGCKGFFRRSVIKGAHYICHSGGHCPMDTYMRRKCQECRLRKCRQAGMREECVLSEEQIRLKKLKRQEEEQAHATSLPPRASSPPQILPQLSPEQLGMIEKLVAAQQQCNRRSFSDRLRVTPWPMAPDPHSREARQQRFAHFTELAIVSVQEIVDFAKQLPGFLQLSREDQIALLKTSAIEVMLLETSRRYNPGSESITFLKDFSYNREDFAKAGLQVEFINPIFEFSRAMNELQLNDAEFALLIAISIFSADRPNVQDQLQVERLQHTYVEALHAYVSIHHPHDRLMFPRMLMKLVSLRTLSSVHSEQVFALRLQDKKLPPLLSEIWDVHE
Put plainly: Displacement of [3H]T-0901317 from GAL-linked human LXRalpha expressed in THP1 cells at 20 uM by SPA relative to GW-3965. To be noted: THP-1. The format is cell-based. The procedure, abridged: (§4)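 Scintillation proximity displacement with His-tagged hLXRα or hLXRβ LBD (200 ng/well) and 30 nM [3H]T0901317. Beads 0.2 mg/well in phosphate buffer with EDTA, NaCl, DTT, CHAPS, 10% glycerol. 12-point curves from 20 µM; shaken 3 h at room temperature. No-competitor wells = 100% binding; nonspecific binding without protein. Efficacy = maximal displacement relative to reference dual agonist.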
In general terms: Loss of bound radioactivity is the signal in a displacement assay; it reports binding, not function.

The target of data set [5] is T3, Oxysterols receptor LXR-beta (Homo sapiens) (UniProt P55055).
T3 sequence (whole entry): T1 sequence (P55055 whole entry)
Put plainly: Displacement of [3H]T-0901317 from GAL-linked human LXRbeta expressed in THP1 cells at 20 uM by SPA relative to GW-3965. The following applies: THP-1. Format: cell-based. A digest of the protocol: as §4

Data set [6] concerns the target T4, Oxysterols receptor LXR-alpha (Homo sapiens, UniProt Q13133).
T4 sequence (Q13133 whole entry): T2 sequence (whole entry)
Put plainly: Agonist activity at GAL-linked human LXRalpha expressed in THP1 cells assessed as stimulation of coactivator recruitment by FRET assay. Format: functional. A digest of the protocol: as §3

The target in data set [7] is T2, Oxysterols receptor LXR-alpha (Homo sapiens). Put plainly: Agonist activity at GAL-linked human LXRalpha expressed in THP1 cells assessed as stimulation of co-activator recruitment by FRET assay relative to GW-3965. The format is functional. A digest of the protocol:
as §3

Data set [8] relates to THP-1. Put plainly: Increase in ABCA1 gene expression in THP1 cells at 10 uM relative to GW-3965. The format is functional, Homo sapiens. A digest of the protocol: as §2
For data set [9], the target named is T3, Oxysterols receptor LXR-beta (Homo sapiens). The data set can be described thus: Activity at human LXRbeta by Gal4 transactivation assay relative to GW-3965. The procedure, abridged:
as §1

Data set [10] has the same target. Put plainly: Agonist activity at GAL-linked human LXRbeta expressed in THP1 cells assessed as stimulation of co-activator recruitment by FRET assay relative to GW-3965. The format is functional. The procedure, abridged: as §3
Data set [11] addresses T4, Oxysterols receptor LXR-alpha. The data set can be described thus: Activity at human LXRalpha by Gal4 transactivation assay. The procedure, abridged:
as §1

The target in data set [12] is T2, Oxysterols receptor LXR-alpha (Homo sapiens). Put plainly: Activity at human LXRalpha by Gal4 transactivation assay relative to GW-3965. The procedure, abridged: as §1
Another data set concerns Hepatocyte. Put plainly: Induction on FAS gene expression in human primary hepatocytes at 1 uM. Format: functional, cell-based. The procedure, abridged: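 Primary human hepatocytes treated with 1 µM compound; FAS mRNA measured by TaqMan-based qRT-PCR.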
The nature of data set [13]: Cmax in C57BL/6 mouse at 5 mg/kg, iv. The format is ADME, organism-based. More on the design: dose 5 mg/kg, route intravenous. To be noted: in vivo. The procedure, abridged:
(§5)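 Mouse PK study, IV and PO; compound formulated at 2.5 mg/mL in PEG300/Tween 80 (4:1). IV dose 5 mpk (AUC, Cmax, clearance, Vss); oral dose 20 mpk (AUC, Cmax, bioavailability, t1/2).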

Data set [14] deals with Liver. The data set can be described thus: Effect on ABCA1 gene expression in C57BL/6 mouse liver. The format is functional, tissue-based. The procedure, abridged:
(§6)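 Male C57BL/6 mice, 10 weeks old, chow-fed, gavaged daily with vehicle or compound (20–200 mpk) for 3 days. Fasted overnight before the last dose; killed 3 h later. Tissue RNA analysed by TaqMan qRT-PCR.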

Data set [15] is described as follows: Clearance in C57BL/6 mouse at 5 mg/kg, iv. Format: ADME, organism-based. More on the design: dose 5 mg/kg, route intravenous. To be noted: in vivo. The procedure, abridged: as §5
A short description of data set [16]: Volume of distribution at steady state in C57BL/6 mouse at 5 mg/kg, iv. The format is ADME, organism-based. More on the design: dose 5 mg/kg, route intravenous. The following applies: in vivo, read-out: Vss. The procedure, abridged:
as §5

Data set [17] has as its system Liver. Put plainly: Effect on SREBP1c gene expression in C57BL/6 mouse liver. The format is functional, tissue-based. The procedure, abridged: as §6
Data set [18] in a line: AUC in C57BL/6 mouse at 20 mg/kg, po. The following applies: plasma. Format: ADME, organism-based. The arrangement: dose 20 mg/kg, route oral. The procedure, abridged:
as §5

Data set [19] in a line: Bioavailability in C57BL/6 mouse at 20 mg/kg, po. The format is ADME, organism-based. To be noted: in vivo. The procedure, abridged:
as §5

The nature of data set [20]: Cmax in C57BL/6 mouse at 20 mg/kg, po. The format is ADME, organism-based. More on the design: dose 20 mg/kg, route oral. To be noted: in vivo. A digest of the protocol:
as §5

The nature of data set [21]: AUC in C57BL/6 mouse at 5 mg/kg, iv. Format: ADME, organism-based. The arrangement: dose 5 mg/kg, route intravenous. To be noted: plasma. The procedure, abridged: as §5
Data set [22] is described as follows: Half life in C57BL/6 mouse at 20 mg/kg, po. Format: ADME, organism-based. More on the design: dose 20 mg/kg, route oral. The following applies: in vivo. The procedure, abridged:
as §5

Activity calls are given as the source filed them.

As usually defined, the EC50 is the concentration needed to bring the measured effect to its halfway point. As to `COc1cccc([C@H]2SC(c3ccc(Cl)cc3)=NN2C(=O)c2c(F)cc(F)cc2F)c1OC`, the EC50 was 0.063 µM in data set [1], 0.067 µM in data set [3], 1.6 µM in data set [6] and 0.346 µM in [11]. The Activity with THP-1 [2] stood at 39%; in the data set on THP-1 [8] it was 60%. Also, in the data set on Macrophage, the result was Active. For the same molecule, the Efficacy worked out at 80% in data set [4]; 100% in [5]; 64% in data set [7]; 98% in data set [9]; 94% in data set [10]; 41% in data set [12].

Take `O=C(O)Cc1cccc(OCCCN(Cc2cccc(C(F)(F)F)c2Cl)CC(c2ccccc2)c2ccccc2)c1`: the EC50 in data set [1] turned out to be 0.004 µM; in data set [3], 0.027 µM; in data set [6], 0.097 µM; in data set [11], 0.066 µM. The Activity in the data set with THP-1 [2] and in the data set on THP-1 [8] was 100% each time. The Efficacy in data set [4], in data set [5], in data set [7], in [9], in data set [10] and in data set [12] was 100% throughout. For the same molecule, the result in the data set on Hepatocyte was Active.

A word on the Cmax: it is the maximum level reached in the sampled fluid or tissue. In general, clearance refers to a measure of how efficiently the substance is removed, as volume per time. High values mean a high capacity for elimination, low ones a low capacity for elimination. One may read the AUC as concentration integrated over time. Higher therefore signals high exposure. By bioavailability is commonly meant dose-corrected exposure relative to a reference, in per cent. Usually half-life stands for the time needed for the level to fall by half in the phase considered. Low values mean fast loss, high ones slow loss. As for `COc1cccc(C2SC(c3ccc(F)cc3)=NN2C(=O)c2c(F)cc(F)cc2F)c1OC` (configuration not stated), the Activity in the data set on THP-1 [2] is 42%; with THP-1 [8], 53%. The EC50 worked out at 0.076 µM in data set [3] and 1.4 µM in data set [6]. Besides, the Cmax in data set [13] stood at 70.9 µM; in data set [20], 6.9 µM. The result in the data set with Liver [14] and with Liver [17] was inactive. Moreover, the Efficacy in data set [7] was 62%; in data set [10], 98%. In addition, the clearance in [15] was 0.136 L/h/kg. Besides, the Vd in data set [16] came out at 0.44 L/kg. For the same molecule, the exposure (AUC) in data set [18] is 16.8 µg·h/mL; in [21], 35.7 µg·h/mL. For the same molecule, the bioavailability in data set [19] is 11%. This molecule also gave a half-life in [22] of 4.5 h.

(Values after ChEMBL document CHEMBL1148736, “N-Acylthiadiazolines, a new class of liver X receptor agonists with selectivity for LXRbeta” (J Med Chem, 2007).)
